In ChEMBL document CHEMBL1153229, “The first synthetic agonists of FFA2: Discovery and SAR of phenylacetamides as allosteric modulators” (Bioorg Med Chem Lett, 2010):
The source made the active and inactive calls. No cut-off for these calls is given here.

Assays:
Rattus norvegicus = assay: AUC in Sprague-Dawley rat at 0.5 mg/kg, iv; assay type: ADME, organism-based, Plasma; design: dose 0.5 mg/kg, route intravenous; settings: in vivo
In short: (§1)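 Male Sprague-Dawley rats dosed 0.5 mg/kg iv.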

[1] = biological target: T1, Free fatty acid receptor 3 (Homo sapiens) (UniProt O14843); assay: Agonist activity at FFA3 receptor up to 30 uM; assay type: functional
T1 sequence (whole entry): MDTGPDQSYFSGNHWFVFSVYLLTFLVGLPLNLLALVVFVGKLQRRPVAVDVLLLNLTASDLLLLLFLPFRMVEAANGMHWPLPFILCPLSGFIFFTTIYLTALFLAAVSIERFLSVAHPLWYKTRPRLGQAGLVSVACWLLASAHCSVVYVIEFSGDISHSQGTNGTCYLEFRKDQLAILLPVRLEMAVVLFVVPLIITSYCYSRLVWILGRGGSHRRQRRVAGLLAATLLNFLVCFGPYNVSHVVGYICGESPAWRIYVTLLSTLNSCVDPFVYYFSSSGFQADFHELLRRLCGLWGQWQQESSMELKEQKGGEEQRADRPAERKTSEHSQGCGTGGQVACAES

[2] = Cmax in mouse at 5 mg/kg, po; assay type: ADME, organism-based; design: dose 5 mg/kg, route oral; settings: in vivo
[3] = biological target: Growth hormone secretagogue receptor type 1 (Homo sapiens) (UniProt Q92847); assay: Agonist activity at GHSR up to 30 uM; assay type: functional
Chain of Growth hormone secretagogue receptor type 1 (Homo sapiens) (Q92847 whole entry): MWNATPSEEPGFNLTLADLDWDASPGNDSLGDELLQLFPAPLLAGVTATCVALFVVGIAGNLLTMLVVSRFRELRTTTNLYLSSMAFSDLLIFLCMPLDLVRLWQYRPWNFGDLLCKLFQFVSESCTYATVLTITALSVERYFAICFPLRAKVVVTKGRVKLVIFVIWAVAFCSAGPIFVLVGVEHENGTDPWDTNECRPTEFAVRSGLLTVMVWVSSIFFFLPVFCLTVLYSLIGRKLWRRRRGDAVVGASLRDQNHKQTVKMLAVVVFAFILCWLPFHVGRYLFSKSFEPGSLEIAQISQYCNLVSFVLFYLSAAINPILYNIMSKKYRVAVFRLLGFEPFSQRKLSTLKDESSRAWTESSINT

[4] = biological target: T2, Free fatty acid receptor 2 (Mus musculus) (UniProt Q8VCK6); assay: Agonist activity at mouse FFA2 receptor expressed in CHO cells assessed as inhibition of forskolin-induced cAMP production; assay type: functional, cell-based
T2 sequence (whole entry): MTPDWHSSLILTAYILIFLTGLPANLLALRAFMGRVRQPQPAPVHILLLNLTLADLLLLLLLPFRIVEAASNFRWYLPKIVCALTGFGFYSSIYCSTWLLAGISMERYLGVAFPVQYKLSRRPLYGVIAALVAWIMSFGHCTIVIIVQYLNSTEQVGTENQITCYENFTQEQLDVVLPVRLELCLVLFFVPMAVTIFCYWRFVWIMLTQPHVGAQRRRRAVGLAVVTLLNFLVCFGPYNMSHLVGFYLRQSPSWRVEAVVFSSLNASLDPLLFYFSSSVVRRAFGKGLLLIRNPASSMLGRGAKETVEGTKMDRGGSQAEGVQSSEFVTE
In short: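 Suspended cells, 10,000 per well, in Hank's balanced salt solution with 25 mM HEPES and 0.01% (w/v) BSA. Stimulated with forskolin (5 μM final) plus serially diluted test ligands, room temperature for 30 min. Antibody and lysis reagents then added, followed by overnight dark incubation with detection solution. Luminescence read (RLU). Efficacy expressed relative to acetate. Means of four experiments.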

[5] = Tmax in mouse at 5 mg/kg, po; assay type: ADME, organism-based; design: dose 5 mg/kg, route oral; settings: in vivo
[6] = biological target: T3, Endothelin receptor type B (Homo sapiens) (UniProt P24530); assay: Agonist activity at ETBR up to 30 uM; assay type: functional
T3 sequence (whole entry): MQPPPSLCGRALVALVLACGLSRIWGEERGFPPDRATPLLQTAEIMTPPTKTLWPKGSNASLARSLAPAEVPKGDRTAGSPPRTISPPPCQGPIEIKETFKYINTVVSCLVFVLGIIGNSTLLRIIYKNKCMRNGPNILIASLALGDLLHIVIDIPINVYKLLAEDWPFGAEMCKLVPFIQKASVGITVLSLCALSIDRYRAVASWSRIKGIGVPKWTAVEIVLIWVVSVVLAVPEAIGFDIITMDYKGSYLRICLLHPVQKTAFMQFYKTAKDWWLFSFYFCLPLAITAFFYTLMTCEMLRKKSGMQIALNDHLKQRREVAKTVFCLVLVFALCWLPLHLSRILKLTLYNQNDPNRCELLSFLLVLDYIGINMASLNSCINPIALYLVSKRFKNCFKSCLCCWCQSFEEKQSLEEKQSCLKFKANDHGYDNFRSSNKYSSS

Mus musculus [7] = assay: Reduction in plasma free fatty acid level in overnight fasted wild type C57BL/6 mouse at 20 mg/kg, ip after 15 mins; assay type: functional, organism-based; design: dose 20 mg/kg
In short: (§2)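 Male-unspecified C57BL6 mice, wild type or FFA2 knockout, fasted overnight. Given compound or vehicle (10% dimethyl acetamide, 10% ethanol, 30% propylene glycol, 50% saline) ip at 10 ml/kg. Tail blood sampled before and 15 minutes after injection. Plasma FFA measured by enzymatic kit. Ten animals per group; t test.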

[8] = AUC in mouse at 5 mg/kg, po; assay type: ADME, organism-based; design: dose 5 mg/kg, route oral; settings: plasma
[9] = Volume of distribution at steady state in Sprague-Dawley rat at 0.5 mg/kg, iv; assay type: ADME, organism-based; design: dose 0.5 mg/kg, route intravenous; settings: in vivo, read-out: Vdss; in short: as §1
[10] = Mean residence time in mouse at 5 mg/kg, po; assay type: ADME, organism-based; design: dose 5 mg/kg, route oral; settings: in vivo
[11] = biological target: Hydroxycarboxylic acid receptor 2 (Homo sapiens) (UniProt Q8TDS4); assay: Agonist activity at GPR109A up to 30 uM; assay type: functional
Chain of Hydroxycarboxylic acid receptor 2 (Homo sapiens) (Q8TDS4 whole entry): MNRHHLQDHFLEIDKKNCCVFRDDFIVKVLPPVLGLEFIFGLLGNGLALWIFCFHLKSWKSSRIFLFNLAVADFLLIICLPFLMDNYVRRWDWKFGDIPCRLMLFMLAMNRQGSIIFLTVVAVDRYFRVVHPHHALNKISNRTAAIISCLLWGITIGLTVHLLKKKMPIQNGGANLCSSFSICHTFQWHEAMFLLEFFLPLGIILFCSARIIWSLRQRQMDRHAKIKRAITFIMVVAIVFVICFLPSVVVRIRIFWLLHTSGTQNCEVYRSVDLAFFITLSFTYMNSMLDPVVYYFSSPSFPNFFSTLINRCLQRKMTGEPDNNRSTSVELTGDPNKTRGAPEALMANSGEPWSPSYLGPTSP

[12] = Mean residence time in Sprague-Dawley rat at 0.5 mg/kg, iv; assay type: ADME, organism-based; design: dose 0.5 mg/kg, route intravenous; settings: in vivo; in short: as §1
[13] = biological target: T4, C-C chemokine receptor type 7 (Homo sapiens) (UniProt P32248); assay: Agonist activity at CCR7 up to 30 uM; assay type: functional
T4 sequence (whole entry): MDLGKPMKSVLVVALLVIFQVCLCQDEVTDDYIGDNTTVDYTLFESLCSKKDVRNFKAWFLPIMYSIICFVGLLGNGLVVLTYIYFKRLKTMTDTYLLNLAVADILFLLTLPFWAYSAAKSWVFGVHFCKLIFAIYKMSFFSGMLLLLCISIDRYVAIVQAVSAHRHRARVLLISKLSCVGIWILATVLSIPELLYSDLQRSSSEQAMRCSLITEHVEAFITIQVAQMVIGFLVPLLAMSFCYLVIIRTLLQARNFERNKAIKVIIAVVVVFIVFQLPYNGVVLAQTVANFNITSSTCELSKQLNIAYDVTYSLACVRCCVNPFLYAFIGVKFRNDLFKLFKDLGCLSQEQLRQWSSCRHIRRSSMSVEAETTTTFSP

Mus musculus [14] = assay: Reduction in plasma free fatty acid level in overnight fasted wild type C57BL/6 mouse at 3 mg/kg, ip after 15 mins; assay type: functional, organism-based; design: dose 3 mg/kg; in short: as §2
3T3-L1 = assay: Inhibition of lipolysis in mouse 3T3L1 cells; assay type: functional, cell-based
In short: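 Lipolysis measured in 3T3L1 adipocytes across a concentration range of test compound. Sensitivity to pertussis toxin treatment also examined. Means of three experiments.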

[15] = biological target: C-C chemokine receptor type 2 (Homo sapiens) (UniProt P41597); assay: Agonist activity at CCR2 up to 30 uM; assay type: functional
Chain of C-C chemokine receptor type 2 (Homo sapiens) (P41597 whole entry, looked up): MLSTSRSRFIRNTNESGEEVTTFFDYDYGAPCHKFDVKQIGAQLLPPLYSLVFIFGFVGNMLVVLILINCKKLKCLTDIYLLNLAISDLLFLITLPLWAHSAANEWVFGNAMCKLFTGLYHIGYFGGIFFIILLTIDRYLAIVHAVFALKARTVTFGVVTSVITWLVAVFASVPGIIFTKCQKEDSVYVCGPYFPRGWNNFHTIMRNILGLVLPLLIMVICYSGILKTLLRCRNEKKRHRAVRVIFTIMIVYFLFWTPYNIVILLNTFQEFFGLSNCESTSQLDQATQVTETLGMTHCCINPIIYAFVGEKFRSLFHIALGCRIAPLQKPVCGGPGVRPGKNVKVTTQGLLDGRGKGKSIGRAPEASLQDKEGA

Mus musculus [16] = assay: Reduction in plasma free fatty acid level in overnight fasted FFA2 knockout C57BL/6 mouse at 20 mg/kg, ip after 15 mins; assay type: functional, organism-based; design: dose 20 mg/kg; in short: as §2

## CC(C)[C@H](C(=O)Nc1ncc(F)s1)c1ccc(Cl)cc1
Rattus norvegicus
  AUC: 194 ng·h/mL
[1]
  Activity: inactive
[2]
  Cmax: 83 ng/mL
[3]
  Activity: inactive
[4]
  Activity: 0.7 µM
[5]
  Tmax: 19.8 min
[6]
  Activity: inactive
Mus musculus [7]
  Activity: Active
[8]
  AUC: 62000 ng·h/mL
[9]
  Vd: 9.8 L/kg
[10]
  MRT: 55.8 min
[11]
  Activity: inactive
[12]
  MRT: 228 min
[13]
  Activity: inactive
Mus musculus [14]
  Activity: Active
3T3-L1
  inhibition: Dose-dependent effect
[15]
  Activity: inactive
Mus musculus [16]
  Activity: Active
